According to PMC5613202 (CPT: Pharmacometrics & Systems Pharmacology, 2017):
Where a SMILES comes first, the peptide text is derived from it. Bridges are numbered along the chain shown (N, C = ends). [ ]: non-standard residue; d: D form. 2Nal = N[C@@H](Cc1ccc2ccccc2c1)C(=O)O; Lys(iPr) = CC(C)NCCCC[C@H](N)C(=O)O

How the values were obtained:
blood CD34+ cell counts = assay type: in vivo, human; settings: patients
How it was run: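 Pooled data from three open-label trials of once-daily s.c. peptide antagonist. In the dose-escalation trial, patients received 1–30 mg/day, or 2.5 or 20 mg/day, for 28-day cycles with rich sampling. The other two trials gave 20 mg/day with standard-of-care chemotherapy or sunitinib and used sparse sampling. CD34+ counts were measured by flow cytometry. The model was a precursor model with reversible precursor–central transfer and concentration-driven stimulation of mobilisation (Smax, SC50).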

Antidrug antibody = experiment: Antidrug antibody; set-up: species or system human; settings: all patients included in the analysis datasets
How it was run: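 Serum was sampled repeatedly before and after starting once-daily s.c. dosing. Qualitative direct ELISA: the test compound was immobilised on the plate to capture antibodies, which were detected with HRP-conjugated goat anti-human IgG, IgM and IgA and a tetramethylbenzidine substrate. Pooled normal human serum served as negative control. Serum from hyperimmunised cynomolgus monkeys, at various dilutions, served as positive control.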

[1] = tested on: CXCL12/CXCR4-mediated chemotaxis; settings: in vitro; cited from earlier work
CXCR4 = settings: cited from earlier work
MDA‐MB‐231 breast cancer = MDA‐MB‐231 breast cancer metastatic xenograft model; cited from earlier work
[2] = tested on: leukocytes and hematopoietic progenitors; settings: rodent and primate models; cited from earlier work
[3] = rats, excretion studies, no reference given; cited from earlier work
cytochromes = settings: preclinical evaluations, no reference given; cited from earlier work
[4] = assay type: in vivo, human
How it was run: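 The analysis used 767 plasma samples from 147 patients given once-daily s.c. doses. Concentrations were measured by validated LC-MS/MS (LLOQ 0.2, ULOQ 100 ng/mL). The data were fitted with a two-compartment nonlinear mixed-effects model with first-order absorption and dose-dependent clearance. Exponential interindividual variability was used, with allometric body-weight scaling to an 80.1-kg subject. The model was built on rich dose-escalation data, then refined with sparse data. Absorption rate was later fixed at 10 h-1.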

[5] = population PK typical value, s.c.

Question: For `CC(C)NCCCC[C@H](NC(=O)[C@H]1CCC(=O)N[C@@H](Cc2ccccc2)C(=O)N[C@@H](Cc2ccc(O)cc2)C(=O)N[C@@H](CCCCNC(C)C)C(=O)N[C@H](CCCNC(=N)N)C(=O)N[C@@H](Cc2ccc3ccccc3c2)C(=O)NCC(=O)N1)C(N)=O` [LY2510924] (FY[Lys(iPr)][dR][2Nal]G[dE][Lys(iPr)]-NH2; lactam N-7), which “SC50, LY2510924 concentration at which half of the maximum stimulatory effect is achieved” value (blood CD34+ cell counts; PK/PD model typical value, plasma concentration) is on record?
Answer: 6.87 ng/mL

Question: And the “Smax, maximum stimulatory effect of LY2510924 on CD34+ cell mobilization” value (blood CD34+ cell counts; PK/PD model typical value, s.c. once daily)?
Answer: 13.1

Question: And the EC50 (blood CD34+ cell counts; read-out: SC50, LY2510924 concentration at which half of the maximum stimulatory effect is achieved, conversion of 6.87 ng/mL, plasma concentration)?
Answer: 5.78 nM

Question: What about the “patients who developed ADA” value (Antidrug antibody) of the same compound?
Answer: None

Question: And the “value observed in chemotaxis inhibition assays” value [1]?
Answer: 0.26 nM

Question: And the CXCR4 agonist properties (CXCR4)?
Answer: does not exhibit any CXCR4 agonist properties

Question: What about the “effect on tumor metastasis” value (MDA‐MB‐231 breast cancer) of the same compound?
Answer: inhibit tumor metastasis

Question: And the “mobilization of leukocytes and hematopoietic progenitors to the blood stream” value [2]?
Answer: dose‐ and time‐dependent mobilization

Question: What about the “dose recovered as parent drug in urine” value [3] of the same compound?
Answer: < 40%

Question: And the “substrate, inhibitor or inducer of cytochromes” value (cytochromes)?
Answer: not a substrate, an inhibitor, or an inducer of cytochromes

Question: What about the “TVKA, estimates of typical first‐order absorption rate when estimated” value ([4]; high and poorly estimated, before fixing, s.c.) of the same compound?
Answer: > 40 h⁻¹

Question: What about the “TVV2/F, typical apparent central volume of distribution” value ([4]; population PK typical value, 80.1-kg subject, s.c.) of the same compound?
Answer: 35.0 L

Question: And the “TVCLmin/F, typical minimum apparent elimination clearance” value ([4]; population PK typical value, 80.1-kg subject, s.c. once daily, 147 patients)?
Answer: 4.75 L/h

Question: What about the “TVQ/F, typical apparent distribution clearance” value [4, 5] of the same compound?
Answer: 3.74 L/h

Question: And the “TVV3/F, typical apparent peripheral volume of distribution” value [4, 5]?
Answer: 21.9 L

Question: What about the “bV, typical allometric exponent specific to central volume” value ([4]; population PK, body weight scaling relative to 80.1 kg) of the same compound?
Answer: 0.948
